# Assay results collected from several papers.
# Each line is one published result; the experiments were not run side by side.
# Target: Fibroblast growth factor receptor 2 (FGFR2, Homo sapiens, UniProt P21802)
SMILES,assay,conditions,remaining binding
N[C@@H]1CCN(c2nccc(-c3cnn4ncccc34)n2)C1,binding,1 µM,99%
O=C(c1ccc(Nc2ncc(Cl)c(-c3ccc(Cl)s3)n2)cc1)N1CCC(N2CCCC2)CC1,"binding, competition with immobilised ligand",1 µM,4.4%
C[C@@H]1CN(c2ccc3ncc(-c4ccc5[nH]nc(C6CC6)c5c4)n3n2)C[C@H](C)O1,"binding, competition with immobilised ligand",50 nM,100%
C=CC(=O)N1CCC(C(=O)NCC(=O)N2CCN(c3nc(-c4cnc(N)nc4C(F)F)nc(N4CCOCC4)n3)CC2)CC1,"binding, competition with immobilised ligand",1 µM,89%
O=C(NCCCN1CCOCC1)c1ccc(Nc2ncc(Cl)c(-c3ccc(Cl)s3)n2)cc1,"binding, competition with immobilised ligand",1 µM,29%
C[C@@H](c1ccc(-n2cnc3c(N)ncnc32)cc1)N1CCc2nn(C)c(Cc3ccccc3)c2C1=O,"binding, competition with immobilised ligand",0.1 µM,72%
C[C@H](c1ccc(F)cc1)N(Cc1cccc(C(=O)O)c1)C(=O)c1cnc2ccccc2c1,"cell-free assay, competition with immobilised ligand",1 µM,74%
COc1ccnn2ncc(-c3ccnc(N(C)C)n3)c12,binding,1 µM,100%
Cc1cc(-n2nc(Cc3cc(F)cc(C(F)(F)F)c3)nc2C)ccc1C(N)=O,"cell-free assay, competition with immobilised ligand",1 µM,100%
N#Cc1ccccc1CSc1nnc2c(n1)[nH]c1ccccc12,"binding, competition with immobilised ligand",10 µM,91%
O=C(c1ccc(Nc2ncc(Cl)c(-c3cc4ccccc4s3)n2)cc1)N1CCC(N2CCCC2)CC1,"binding, competition with immobilised ligand",1 µM,33%
C[C@@H]1CCN(c2nccc(-c3cnn4ncccc34)n2)C1,binding,1 µM,92%
CNC(=O)[C@@H]1CC[C@@H](n2c(-c3ccc4cnccc4c3)nc3ccc(C(=O)NCc4cccc(C(N)=O)c4)cc32)C1,"binding, competition with immobilised ligand",1 µM,96%
Cc1c(C(=O)O)cc(-c2ccc(C3CCNCC3)cc2)c2ccc(-c3ccc(C(F)(F)F)cc3)cc12,"cell-free assay, competition with immobilised ligand",1 µM,100%
CN(c1nccc(-c2cnn3ncccc23)n1)C1CC1,binding,1 µM,100%
CN1CCN(c2cnc3c(C4CCN(C(=O)c5ccc(OC(F)(F)F)cc5N)CC4)ncnc3c2)CC1,"cell-free assay, competition with immobilised ligand",1 µM,100%
CN(C)c1nccc(-c2cnn3ncccc23)n1,binding,1 µM,100%
CCOCCn1cc(C(=O)Nc2ccc(-n3nc(-c4cccnc4)cc3C(F)(F)F)cn2)ccc1=O,"cell-free assay, competition with immobilised ligand",1 µM,49%
CN(C)c1nccc(-c2cnc3ncccn23)n1,binding,1 µM,100%
CCCOc1ccc([C@@H]2[C@@H](C(=O)O)[C@H](c3ccc4c(c3)OCO4)CN2CC(=O)Nc2c(CC)cccc2CC)cc1,"cell-free assay, competition with immobilised ligand",1 µM,100%
O=C(Nc1c[nH]nc1C(=O)NC1CCNCC1)c1cc(F)cc(F)c1,"binding, competition with immobilised ligand",1 µM,100%
COc1ccc2cc(OCC3(C(=O)O)CN(C(=O)c4ccc(F)cc4)C3)ccc2c1,"cell-free assay, competition with immobilised ligand",1 µM,100%
CCN1CCN(Cc2ccc(C(=O)Nc3ccc(C)c(Oc4ccc5c(c4)CC(=O)N5)c3)cc2C(F)(F)F)CC1,"binding, competition with immobilised ligand",1 µM,83%
CN(C)c1ncc(F)c(-c2cnn3ncccc23)n1,binding,1 µM,100%
C[C@H](NC(=O)c1cnc2n1[C@](C)(Cc1ccc(C#N)cc1)C(=O)N2c1cc(Cl)c(F)c(Cl)c1)C(=O)NC1(c2ccccn2)CC1,"cell-free assay, competition with immobilised ligand",1 µM,100%
